Data taken from ChEMBL document CHEMBL5724801, “EUbOPEN Chemogenomics Library - Multiplex” (2024).
Values joined by “and” are separate entries in the source; they are usually repeats but may differ in a detail not shown here. Equal entries are not always repeated.

System: HEK-293T
Test: Multiplex assay against HEK293T
Assay type: toxicity, cell-based
Details: human
In short: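 Tubulin, mitochondrial-mass and membrane-permeability phenotypes are per cents of healthy-nucleus cells. Cells were gated by CellPathfinder machine learning into Hoechst high-intensity objects or normal cells, normal cells into healthy, pyknosed or fragmented nuclei, and pyknosed cells into mitotic or apoptotic. Before that, live cells stained at seeding with Hoechst33342, BioTracker Green Microtubule Cytoskeleton Dye, MitoTracker Red and Annexin V Alexa Fluor 680 were imaged on a CQ1 microscope at 37°C and 5% CO2 after compound addition.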

[1] = 12 h, 1 µM, compound concentration 1 uM
[2] = 12 h, 10 µM, compound concentration 10 uM
[3] = 24 h, 1 µM, compound concentration 1 uM
[4] = 24 h, 10 µM, compound concentration 10 uM
[5] = 48 h, 1 µM, compound concentration 1 uM
[6] = 48 h, 10 µM, compound concentration 10 uM

In the case of CCn1c(-c2ccncc2)cc2c1CCNC2=O, the “Population Apoptotic (%)” value [1] is reported as 15.09% and 7.09%, the “Population Fragmented Nuclei (%)” value [1] is reported as 1.92% and 1.82% and the “Population Hoechst High Intensity Objects (%)” value [1] is reported as 0.95% and 0%. The “Population Membrane Permeable-Phenotype (%)” value [1] was 2.72% and 0%, the “Population Mitochondria Different-Phenotype (%)” value [1] was 35.37% and 23.81% and the “Population Mitotic Cells (%)” value [1] was 84.91% and 92.91%. The “Population Normal (%)” value [1] was 99.05% and 100%, the “Population Pyknosed Nuclei (%)” value [1] was 50.96% and 85.45% and the “Population Tubulin-Different-Phenotype (%)” value [1] was 7.48% and 14.29%. The “Total Cell Count” value [1] was 315 and 165, the “Population Apoptotic (%)” value [2] was 15.05% and 13.74% and the “Population Fragmented Nuclei (%)” value [2] was 0.77% and 4.17%. For the same compound, the “Population Hoechst High Intensity Objects (%)” value [2] was 0%, the “Population Membrane Permeable-Phenotype (%)” value [2] was 0% and 14.29% and the “Population Mitochondria Different-Phenotype (%)” value [2] was 31.51% and 14.29%. For the same compound, the “Population Mitotic Cells (%)” value [2] was 84.95% and 86.26%, the “Population Normal (%)” value [2] was 100% and the “Population Pyknosed Nuclei (%)” value [2] was 71.26% and 90.97%. The “Population Tubulin-Different-Phenotype (%)” value [2] was 5.48% and 14.29%, the “Total Cell Count” value [2] was 261 and 144 and the “Population Apoptotic (%)” value [3] was 31.73% and 15.24%. For the same compound, the “Population Fragmented Nuclei (%)” value [3] was 2.16% and 2.84%, the “Population Hoechst High Intensity Objects (%)” value [3] was 0.27% and 0% and the “Population Membrane Permeable-Phenotype (%)” value [3] was 1.16% and 6.25%. The “Population Mitochondria Different-Phenotype (%)” value [3] was 23.17% and 18.75%, the “Population Mitotic Cells (%)” value [3] was 68.27% and 84.76% and the “Population Normal (%)” value [3] was 99.73% and 100%. The “Population Pyknosed Nuclei (%)” value [3] was 28.03% and 74.47%, the “Population Tubulin-Different-Phenotype (%)” value [3] was 32.43% and 18.75% and the “Total Cell Count” value [3] was 372 and 141. The “Population Apoptotic (%)” value [4] was 46.45% and 34.13%, the “Population Fragmented Nuclei (%)” value [4] was 1.6% and 3.57% and the “Population Hoechst High Intensity Objects (%)” value [4] was 0%. For the same compound, the “Population Membrane Permeable-Phenotype (%)” value [4] was 0%, the “Population Mitochondria Different-Phenotype (%)” value [4] was 30.77% and 44.44% and the “Population Mitotic Cells (%)” value [4] was 53.55% and 65.87%. The “Population Normal (%)” value [4] was 100%, the “Population Pyknosed Nuclei (%)” value [4] was 62% and 90% and the “Total Cell Count” value [4] was 250 and 140. For the same compound, the “Population Apoptotic (%)” value [5] was 33.96% and 24.19%, the “Population Fragmented Nuclei (%)” value [5] was 5.74% and 0% and the “Population Healthy Nuclei (%)” value [5] was 80.42% and 45.61%. For the same compound, the “Population Hoechst High Intensity Objects (%)” value [5] was 0.78% and 0.87%, the “Population Membrane Permeable-Phenotype (%)” value [5] was 2.6% and 0% and the “Population Mitochondria Different-Phenotype (%)” value [5] was 61.36% and 40.38%. The “Population Mitotic Cells (%)” value [5] was 66.04% and 75.81%, the “Population Normal (%)” value [5] was 99.22% and 99.13% and the “Population Apoptotic (%)” value [6] was 66.43% and 44.74%. For the same compound, the “Population Fragmented Nuclei (%)” value [6] was 1.61% and 5.88%, the “Population Hoechst High Intensity Objects (%)” value [6] was 0% and the “Population Membrane Permeable-Phenotype (%)” value [6] was 0%. The “Population Mitochondria Different-Phenotype (%)” value [6] was 82.35% and 78.57%, the “Population Mitotic Cells (%)” value [6] was 33.57% and 55.26% and the “Population Normal (%)” value [6] was 100%. The “Population Pyknosed Nuclei (%)” value [6] was 57.43% and 83.82% and the “Total Cell Count” value [6] was 249 and 136.

Cc1cnc(-c2cc(N3CCN(C(=O)CCS(C)(=O)=O)CC3)ncc2Cl)c(C)c1 was tested, and the “Population Apoptotic (%)” value [1] was 29% and 42%, the “Population Fragmented Nuclei (%)” value [1] was 6% and the “Population Healthy Nuclei (%)” value [1] was 76% and 75%. For the same compound, the “Population Hoechst High Intensity Objects (%)” value [1] was 4% and 9%, the “Population Membrane Permeable-Phenotype (%)” value [1] was 0% and the “Population Mitochondria Different-Phenotype (%)” value [1] was 50% and 69%. The “Population Mitotic Cells (%)” value [1] was 70% and 57%, the “Population Normal (%)” value [1] was 95% and 90% and the “Population Pyknosed Nuclei (%)” value [1] was 16% and 17%. The “Population Tubulin-Different-Phenotype (%)” value [1] was 33% and 24%, the “Total Cell Count” value [1] was 276 and 294 and the “Population Apoptotic (%)” value [2] was 42% and 45%. For the same compound, the “Population Fragmented Nuclei (%)” value [2] was 7%, the “Population Healthy Nuclei (%)” value [2] was 82% and 75% and the “Population Hoechst High Intensity Objects (%)” value [2] was 10% and 7%. The “Population Membrane Permeable-Phenotype (%)” value [2] was 0%, the “Population Mitochondria Different-Phenotype (%)” value [2] was 47% and 70% and the “Population Mitotic Cells (%)” value [2] was 57% and 54%. The “Population Normal (%)” value [2] was 89% and 92%, the “Population Pyknosed Nuclei (%)” value [2] was 10% and 17% and the “Population Tubulin-Different-Phenotype (%)” value [2] was 40% and 39%. The “Total Cell Count” value [2] was 409 and 288, the “Population Apoptotic (%)” value [3] was 36% and 40% and the “Population Fragmented Nuclei (%)” value [3] was 8% and 7%. For the same compound, the “Population Healthy Nuclei (%)” value [3] was 78% and 83%, the “Population Hoechst High Intensity Objects (%)” value [3] was 2% and 6% and the “Population Membrane Permeable-Phenotype (%)” value [3] was 1% and 0%. For the same compound, the “Population Mitochondria Different-Phenotype (%)” value [3] was 30% and 36%, the “Population Mitotic Cells (%)” value [3] was 63% and 60% and the “Population Normal (%)” value [3] was 97% and 93%. For the same compound, the “Population Pyknosed Nuclei (%)” value [3] was 12% and 9%, the “Population Tubulin-Different-Phenotype (%)” value [3] was 21% and 13% and the “Total Cell Count” value [3] was 368 and 413. The “Population Apoptotic (%)” value [4] was 33% and 51%, the “Population Fragmented Nuclei (%)” value [4] was 15% and 7% and the “Population Healthy Nuclei (%)” value [4] was 76% and 80%. The “Population Hoechst High Intensity Objects (%)” value [4] was 5%, the “Population Membrane Permeable-Phenotype (%)” value [4] was 0% and the “Population Mitochondria Different-Phenotype (%)” value [4] was 29% and 47%. The “Population Mitotic Cells (%)” value [4] was 66% and 48%, the “Population Normal (%)” value [4] was 94% and the “Population Pyknosed Nuclei (%)” value [4] was 8% and 12%. The “Population Tubulin-Different-Phenotype (%)” value [4] was 31% and 22%, the “Total Cell Count” value [4] was 550 and 392 and the “Population Apoptotic (%)” value [5] was 27% and 34%. The “Population Fragmented Nuclei (%)” value [5] was 17% and 14%, the “Population Healthy Nuclei (%)” value [5] was 76% and 78% and the “Population Hoechst High Intensity Objects (%)” value [5] was 1% and 2%. For the same compound, the “Population Membrane Permeable-Phenotype (%)” value [5] was 1% and 0%, the “Population Mitochondria Different-Phenotype (%)” value [5] was 17% and 22% and the “Population Mitotic Cells (%)” value [5] was 72% and 65%. For the same compound, the “Population Normal (%)” value [5] was 98% and 97%, the “Population Pyknosed Nuclei (%)” value [5] was 6% and the “Population Tubulin-Different-Phenotype (%)” value [5] was 10% and 6%. The “Total Cell Count” value [5] was 718 and 595, the “Population Apoptotic (%)” value [6] was 25% and 36% and the “Population Fragmented Nuclei (%)” value [6] was 14%. The “Population Healthy Nuclei (%)” value [6] was 78% and 77%, the “Population Hoechst High Intensity Objects (%)” value [6] was 4% and 3% and the “Population Membrane Permeable-Phenotype (%)” value [6] was 0%. For the same compound, the “Population Mitochondria Different-Phenotype (%)” value [6] was 23% and 32%, the “Population Mitotic Cells (%)” value [6] was 74% and 63% and the “Population Normal (%)” value [6] was 95% and 96%. The “Population Pyknosed Nuclei (%)” value [6] was 7% and 8%, the “Population Tubulin-Different-Phenotype (%)” value [6] was 17% and 15% and the “Total Cell Count” value [6] was 753 and 576.
